Data reported in ChEMBL document CHEMBL3244174, “Synthesis and biological activity of some new furan quaternary salts” (J Med Chem, 1977).
In brackets after ≈: the same amount, converted by molar mass.

Tests used:
Enterococcus faecalis = assay: Antibacterial activity against Streptococcus faecalis ATCC 10541 assessed as growth inhibition after 24 hrs by dilution tube method; assay type: functional; details: ATCC 10541, 24 h
In short: (§1)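 Broth tube dilution in Tryptone Soya Broth, duplicate tubes at each concentration. MIC (μg/ml) was the highest dilution preventing visible growth. Nitrofurantoin run under the same conditions.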

Staphylococcus aureus = assay: Antibacterial activity against Staphylococcus aureus ATCC 6538 assessed as growth inhibition after 24 hrs by dilution tube method; assay type: functional; details: ATCC 6538, 24 h; in short: as §1
Microsporum canis = assay: Antifungal activity against Microsporum canis VM-200 USPHS assessed as growth inhibition by agar dilution method; assay type: functional
[1] = system: Trichophyton mentagrophytes; assay: Antifungal activity against Trichophyton mentagrophytes A-280 USPHS assessed as growth inhibition by agar dilution method; assay type: functional
Histoplasma capsulatum = assay: Antifungal activity against Histoplasma capsulatum RNSH Hi-70 1/2 assessed as growth inhibition by agar dilution method; assay type: functional
[2] = system: Agrobacterium tumefaciens; assay: Antibacterial activity against Agrobacterium tumefaciens NRRL B-36 assessed as growth inhibition after 24 hrs by dilution tube method; assay type: functional; details: NRRL B-36, 24 h; in short: as §1
Salmonella typhi = assay: Antibacterial activity against Salmonella typhi 115 assessed as growth inhibition after 24 hrs by dilution tube method; assay type: functional, Salmonella enterica subsp. enterica serovar Typhi; details: Salmonella enterica, 115, 24 h
In short: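 Dilution tube method in Tryptone Soya Broth; MIC (μg/ml) taken as highest dilution preventing visible growth; duplicates at every concentration; nitrofurantoin reference run under same conditions.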

Pseudomonas aeruginosa = assay: Antibacterial activity against Pseudomonas aeruginosa ATCC 10145 assessed as growth inhibition after 24 hrs by dilution tube method; assay type: functional; details: ATCC 10145, 24 h; in short: as §1
[3] = system: Mycobacterium tuberculosis; assay: Antibacterial activity against Mycobacterium tuberculosis H37Rv assessed as growth inhibition by serial dilution method; assay type: functional
In short: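 M. tuberculosis H37Rv maintained on Lowenstein–Jensen medium; tested in Youman's medium by serial dilution.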

Cryptococcus neoformans = assay: Antifungal activity against Cryptococcus neoformans 103 assessed as growth inhibition by agar dilution method; assay type: functional
Klebsiella pneumoniae = assay: Antibacterial activity against Klebsiella pneumoniae ATCC 10031 assessed as growth inhibition after 24 hrs by dilution tube method; assay type: functional; details: ATCC 10031, 24 h; in short: as §1
Candida albicans = assay: Antifungal activity against Candida albicans SKF 2270 assessed as growth inhibition by agar dilution method; assay type: functional
Trichophyton rubrum = assay: Antifungal activity against Trichophyton rubrum 252 CSTM assessed as growth inhibition by agar dilution method; assay type: functional
Escherichia coli = assay: Antibacterial activity against Escherichia coli 114 assessed as growth inhibition after 24 hrs by dilution tube method; assay type: functional; details: Escherichia coli, 114, 24 h; in short: as §1
Nannizzia gypsea = assay: Antifungal activity against Microsporum gypseum 153 CSTM assessed as growth inhibition by agar dilution method; assay type: functional

| Compound | MIC (Enterococcus faecalis) [µg/mL] | MIC (Staphylococcus aureus) [µg/mL] | MIC (Microsporum canis) [µg/mL] | MIC [1] [µg/mL] | MIC (Histoplasma capsulatum) [µg/mL] | MIC [2] [µg/mL] | MIC (Salmonella typhi) [µg/mL] | MIC (Pseudomonas aeruginosa) [µg/mL] | MIC [3] [µg/mL] | MIC (Cryptococcus neoformans) [µg/mL] | MIC (Klebsiella pneumoniae) [µg/mL] | MIC (Candida albicans) [µg/mL] | MIC (Trichophyton rubrum) [µg/mL] | MIC (Escherichia coli) [µg/mL] | MIC (Nannizzia gypsea) [µg/mL] |
| --- | --- | --- | --- | --- | --- | --- | --- | --- | --- | --- | --- | --- | --- | --- | --- |
| C[N+](C)(CCCCCCCCCCCCOc1c(Br)cc(Br)cc1Br)Cc1ccc([N+](=O)[O-])o1.[Br-] | 200 | 200 | > 200 | > 200 | > 200 | > 200 | > 200 | 50 | 100 | 200 | 200 | > 200 | > 200 | – | – |
| C[N+](C)(CCCCOc1ccccc1Cl)Cc1ccc([N+](=O)[O-])o1.[Br-] | > 200 | 100 | > 200 | > 200 | > 200 | > 200 | > 200 | 100 | – | > 200 | 100 | > 200 | > 200 | > 200 | > 200 |
| C[N+](C)(CCCCOc1ccc(Cl)cc1)Cc1ccc(Br)o1.[Br-] | 100 | 100 | > 200 | > 200 | > 200 | 100 | 100 | 50 | – | > 200 | 100 | > 200 | > 200 | 100 | > 200 |
| Cc1cc(OCCCCCCCCCC[N+](C)(C)Cc2ccc(Br)o2)c(C(C)C)cc1Cl.[Br-] | 50 | 25 | 100 | – | 100 | > 200 | > 200 | 25 | – | 100 | – | > 200 | > 200 | > 200 | > 200 |
| O=C1CN(/N=C/c2ccc([N+](=O)[O-])o2)C(=O)N1 [NITROFURANTOIN] | 100 (≈ 420 µM) | 25 (≈ 105 µM) | – | – | – | 25 (≈ 105 µM) | 25 (≈ 105 µM) | 2.5 (≈ 10.5 µM) | – | – | 5 (≈ 21 µM) | – | – | 25 (≈ 105 µM) | – |
| C[N+](C)(CCCCOc1ccccc1Cl)Cc1ccc(Br)o1.[Br-] | > 200 | 100 | > 200 | > 200 | > 200 | > 200 | > 200 | 100 | – | > 200 | 100 | > 200 | > 200 | > 200 | > 200 |
| C[N+](C)(CCCCCCCCCCOc1c(Br)cc(Br)cc1Br)Cc1ccc([N+](=O)[O-])o1.[Br-] | 4 | 2 | > 200 | – | > 200 | 10 | > 200 | 3 | 7.5 | 4 | 4 | > 200 | > 200 | > 200 | > 200 |
| C[N+](C)(CCCCCOc1ccccc1Cl)Cc1ccc(Br)o1.[Br-] | > 200 | 50 | > 200 | > 200 | > 200 | > 200 | > 200 | 50 | – | > 200 | 100 | > 200 | > 200 | > 200 | > 200 |
| C[N+](C)(CCCCCOc1ccc(Cl)cc1Cl)Cc1ccc(Br)o1.[Br-] | 50 | 25 | 50 | > 200 | 100 | 50 | > 200 | 10 | – | 50 | 25 | > 200 | > 200 | > 200 | > 200 |
| C[N+](C)(CCCCOc1ccc(Cl)cc1)Cc1ccc([N+](=O)[O-])o1.[Br-] | > 200 | 100 | > 200 | > 200 | > 200 | > 200 | > 200 | 100 | – | > 200 | 100 | > 200 | > 200 | > 200 | > 200 |
| Cc1cc(OCCCCCCCCCC[N+](C)(C)Cc2ccc([N+](=O)[O-])o2)c(C(C)C)cc1Cl.Cc1ccc(S(=O)(=O)[O-])cc1 | 100 | 200 | > 200 | 200 | > 200 | – | > 200 | 50 | 25 | 100 | 200 | > 200 | > 200 | > 200 | > 200 |
| C[N+](C)(CCOc1c(Br)cc(Br)cc1Br)Cc1ccc(Br)o1.[Br-] | 25 | 25 | 100 | 100 | 100 | 100 | > 200 | 25 | – | 50 | 25 | > 200 | > 200 | > 200 | > 200 |
| C[C@@H]1[C@H](O)[C@@H](C)/C=C/C=C/C=C/C=C/C=C/C=C/C=C/[C@H](O[C@@H]2O[C@H](C)[C@@H](O)[C@H](N)[C@@H]2O)C[C@@H]2O[C@](O)(C[C@@H](O)C[C@@H](O)[C@H](O)CC[C@@H](O)C[C@@H](O)CC(=O)O[C@H]1C)C[C@H](O)[C@H]2C(=O)O [AMPHOTERICIN B] | – | – | 5 (≈ 5.41 µM) | 10 (≈ 10.8 µM) | 0.5 (≈ 0.541 µM) | – | – | – | – | – | – | 2.5 (≈ 2.71 µM) | 10 (≈ 10.8 µM) | – | 10 (≈ 10.8 µM) |
| Cc1cc(OCCCCCC[N+](C)(C)Cc2ccc([N+](=O)[O-])o2)c(C(C)C)cc1Cl.[Br-] | > 200 | > 200 | 100 | > 200 | > 200 | > 200 | > 200 | > 200 | – | 25 | > 200 | > 200 | 200 | > 200 | > 200 |
| C[N+](C)(CCCCCOc1ccc(Cl)cc1)Cc1ccc(Br)o1.[Br-] | 100 | 50 | 100 | > 200 | > 200 | > 200 | > 200 | 25 | – | > 200 | 50 | > 200 | > 200 | > 200 | > 200 |
